Assay results as given in ChEMBL document CHEMBL5385869, “Novel 4-aminoquinolines: Synthesis, inhibition of the Mycobacterium tuberculosis enoyl-acyl carrier protein reductase, antitubercular activity, SAR, and preclinical evaluation” (Eur J Med Chem, 2023).
Converted amounts (≈) assume the structure as drawn. “And” between values parts separate entries of the source, which are not always exact repeats. Equal entries are not always repeated. The source made the active and inactive calls. No cut-off for these calls is given here.

How the values were obtained:
[1] = molecular target: T1, Enoyl-[acyl-carrier-protein] reductase [NADH] (Mycobacterium tuberculosis) (UniProt P9WGR1); assay: Binding affinity to recombinant Mycobacterium tuberculosis InhA assessed as change in entropy at 2 mM in presence of NADH by Spectrofluorophotometry
T1 sequence (whole entry): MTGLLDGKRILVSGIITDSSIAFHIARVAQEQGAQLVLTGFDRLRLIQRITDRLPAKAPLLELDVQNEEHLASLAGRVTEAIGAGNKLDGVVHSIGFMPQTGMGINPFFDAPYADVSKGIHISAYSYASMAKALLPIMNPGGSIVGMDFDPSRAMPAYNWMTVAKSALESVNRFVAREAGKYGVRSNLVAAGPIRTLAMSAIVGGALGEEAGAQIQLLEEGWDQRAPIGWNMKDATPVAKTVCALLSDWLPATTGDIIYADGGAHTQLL

[2] = molecular target: T1, Enoyl-[acyl-carrier-protein] reductase [NADH] (Mycobacterium tuberculosis); assay: Binding affinity to recombinant Mycobacterium tuberculosis InhA assessed as gibbs free energy change at 2 mM in presence of NADH by Spectrofluorophotometry
[3] = test system: Mycobacterium tuberculosis; assay: Antibacterial activity against pan-sensitive Mycobacterium tuberculosis H37Rv ATCC 27294 measured after 7 days by resazurin dye based assay; assay type: functional; details: H37Rv ATCC 27294, 168 h, time 7 day
In short: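 Resazurin reduction microplate assay (REMA) in Middlebrook 7H9 broth with 10% ADC and 5% DMSO. Compounds come from 2 mg/mL DMSO stocks and are 2-fold serially diluted, top concentration 0.08–40 μg/mL depending on solubility. MIC is the lowest concentration preventing the blue-to-pink colour change. Three independent experiments; the reported value is the modal or the highest value.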

[4] = molecular target: T1, Enoyl-[acyl-carrier-protein] reductase [NADH] (Mycobacterium tuberculosis); assay: Binding affinity to recombinant Mycobacterium tuberculosis InhA assessed as change in enthalpy at 2 mM in presence of NADH by Spectrofluorophotometry
[5] = test system: Mycobacterium tuberculosis; assay: Antibacterial activity against MDR Mycobacterium tuberculosis clinical isolate PE-003 measured after 7 days by resazurin dye based assay; assay type: functional; details: PE-003, 168 h, time 7 day
[6] = molecular target: T2, Enoyl-[acyl-carrier-protein] reductase [NADH] (Mycobacterium tuberculosis, UniProt P9WGR1); assay: Binding affinity to wild type Mycobacterium tuberculosis InhA assessed as inhibition constant in presence of NADH, DD-CoA by spectrophotometry based analysis
T2 sequence (P9WGR1 whole entry): T1 sequence (whole entry)

[7] = molecular target: T2, Enoyl-[acyl-carrier-protein] reductase [NADH]; assay: Binding affinity to wild type Mycobacterium tuberculosis InhA assessed as inhibition constant for formation of enzyme-inhibitor complex in presence of NADH and DD-CoA by spectrophotometry based analysis
[8] = test system: Mycobacterium tuberculosis; assay: Bactericidal activity in Mycobacterium tuberculosis H37Rv ATCC 27294 infected in CF-1 mouse assessed as reduction in bacterial growth in lungs at 150 uM/kg, po administered daily for 14 days starting from 7 days post infection; assay type: functional, organism-based; details: time 14.0 day
In short: (§1)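 Lung and spleen homogenates plated for CFU counts and compared with vehicle and early-control groups.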

[9] = test system: Mycobacterium tuberculosis; assay: Antibacterial activity against Mycobacterium tuberculosis H37Rv ATCC 27294 infected in CF-1 mouse assessed as reversal of bacterial growth in spleen at 150 uM/kg, po administered daily for 14 days starting from 7 days post infection; assay type: functional, organism-based; details: time 14.0 day; in short: as §1
[10] = molecular target: T2, Enoyl-[acyl-carrier-protein] reductase [NADH]; assay: Binding affinity to Mycobacterium tuberculosis H37Rv InhA assessed as dissociation constant in presence of NADH, octenoyl-CoA and KatG

| SMILES | deltaS [1] [cal/mol/K] | deltaG [2] [kcal/mol] | MIC [3] [µM] | deltaH [4] [kcal/mol] | MIC [5] | Ki [6] [pM] | Ki [7] [pM] | Activity [8] | Activity [9] | Kd [10] [pM] |
| --- | --- | --- | --- | --- | --- | --- | --- | --- | --- | --- |
| CCOC(=O)c1ccc2nc(C)cc(Nc3ccc(N4CCCCC4)cc3)c2c1 | -54.5 | -7.1 | 12.8 (≈ 4.99 µg/mL) | -23.3 | 2.5 µg/mL and 6.4 µM |  |  |  |  |  |
| NNC(=O)c1ccncc1 [ISONIAZID] |  |  | 2.3 (≈ 0.315 µg/mL) |  |  | 750 | 16000 | Active | Active | < 400 |
